In publication PMC5554713 (ChemMedChem, 2017):

Assays:
β subtype of CaMKII [1] = details: cited from earlier work; for kinase activity, β subtype of CaMKII: at 0.5 μM
δ subtype of CaMKII [2] = details: cited from earlier work; for activity against δ subtype of CaMKII: at 1 μM; for inhibition of δ subtype of CaMKII: at 10 μM
γ subtype of CaMKII = details: cited from earlier work; for activity against γ subtype of CaMKII: at 1 μM; for inhibition of γ subtype of CaMKII: at 10 μM
CaMKII = details: cited from earlier work
CaMKIIγ = details: at 0.5 μM; cited from earlier work
δ subtype of CaMKII [3] = details: cited from earlier work; for kinase activity, δ subtype of CaMKII: at 0.5 μM
β subtype of CaMKII [4] = details: cited from earlier work; for activity against β subtype of CaMKII: at 1 μM; for inhibition of β subtype of CaMKII: at 10 μM
α subtype of CaMKII = details: cited from earlier work; for kinase activity, α subtype of CaMKII: at 0.5 μM
300 kinases = details: at 0.5 μM; cited from earlier work
CaMKIIδ [5] = target: T1, CaMKIIδ (Homo sapiens, UniProt Q13557); format: biochemical; details: read-out: inhibition of CaMKIIδ enzyme activity
CaMKIIδ [6] = target: T1, CaMKIIδ; test: Radiometric kinase assay; format: biochemical
How it was run: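 Outsourced radiometric assay using conventional filter-binding, which directly measures kinase catalytic activity toward a specific substrate. Run as a concentration-dependent study.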

For `CN([C@@H](Cc1ccc(OS(=O)(=O)c2cccc3cnccc23)cc1)C(=O)N1CCN(c2ccccc2)CC1)S(=O)(=O)c1cccc2cnccc12` [KN-62], the “kinase activity, β subtype of CaMKII” value (β subtype of CaMKII [1]) is given as 90%, the “activity against δ subtype of CaMKII” value (δ subtype of CaMKII [2]) is given as “Neither compound showed activity” and the “inhibition of δ subtype of CaMKII” value (δ subtype of CaMKII [2]) is given as 9%. The “activity against γ subtype of CaMKII” value (γ subtype of CaMKII) was “Neither compound showed activity”, the “inhibition of γ subtype of CaMKII” value (γ subtype of CaMKII) was 13% and the Ki (CaMKII) was 900 nM. For the same compound, the “kinase activity, γ subtype of CaMKII” value (CaMKIIγ) was 90%, the “kinase activity, δ subtype of CaMKII” value (δ subtype of CaMKII [3]) was 90% and the “activity against β subtype of CaMKII” value (β subtype of CaMKII [4]) was “Neither compound showed activity”. For the same compound, the “inhibition of β subtype of CaMKII” value (β subtype of CaMKII [4]) was 22% and the “kinase activity, α subtype of CaMKII” value (α subtype of CaMKII) was 90%.

For `CN(C)S(=O)(=O)c1ccc2c(c1)/C(=C/c1cc3c([nH]1)CCCC3)C(=O)N2` [SU6656], the “inhibition of kinase activity, β subtype of CaMKII” value (β subtype of CaMKII [1]; at 0.5 μM in the RBC study) is listed as ~ 30%, the “number of different kinases with more than 60 percent inhibition” value (300 kinases) is listed as 38 kinases and the “number of different kinases with more than 80 percent inhibition” value (300 kinases) is listed as 19 kinases. For the same compound, the “inhibition of kinase activity, δ subtype of CaMKII” value (δ subtype of CaMKII [3]; at 0.5 μM in the RBC study) was ~ 30% and the “inhibition of kinase activity, α subtype of CaMKII” value (α subtype of CaMKII; at 0.5 μM in the RBC study) was ~ 30%.

For `CCN(CC)CCCC(C)Nc1nc(/C=C/c2ccccc2)nc2cc(Cl)ccc12` (stereo not shown) [Compound 1, (E)-N4-(7-chloro-2-styrylquinazolin-4-yl)-N1,N1-diethylpentane-1,4-diamine], the inhibition at 50 µM (CaMKIIδ [5]) was ≥ 50%, the IC50 (CaMKIIδ [6]) was ~5000 nM and the “IC50 for inhibition of CaMKIIδ enzyme activity” value (CaMKIIδ [6]; concentration-dependent study, radiometric assay) was “single-digit micromolar”.

For `COc1ccc(S(=O)(=O)N(CCO)c2ccccc2CN(C)CC=Cc2ccc(Cl)cc2)cc1` [KN-93], the “kinase activity, β subtype of CaMKII” value (β subtype of CaMKII [1]) is listed as 90%, the “activity against δ subtype of CaMKII” value (δ subtype of CaMKII [2]) is listed as “Neither compound showed activity” and the “inhibition of δ subtype of CaMKII” value (δ subtype of CaMKII [2]) is listed as 53%. For the same compound, the “activity against γ subtype of CaMKII” value (γ subtype of CaMKII) was “Neither compound showed activity”, the “inhibition of γ subtype of CaMKII” value (γ subtype of CaMKII) was 33% and the IC50 (CaMKII) was 1000 to 4000 nM. The Ki (CaMKII) was 370 nM, the “kinase activity, γ subtype of CaMKII” value (CaMKIIγ) was 90% and the “kinase activity, δ subtype of CaMKII” value (δ subtype of CaMKII [3]) was 90%. For the same compound, the “activity against β subtype of CaMKII” value (β subtype of CaMKII [4]) was “Neither compound showed activity”, the “inhibition of β subtype of CaMKII” value (β subtype of CaMKII [4]) was 80% and the “kinase activity, α subtype of CaMKII” value (α subtype of CaMKII) was 90%.
